Assay outcomes: PubChem BioAssay, Johns Hopkins Ion Channel Center
KCNQ1 pot: potentiators or activators of KCNQ1 channel, primary screen, cell-based, thallium flux, high-throughput; 310,000 compounds, 0.35% hits; Potassium voltage-gated channel subfamily KQT member 1 (Homo sapiens), P51787; B-score at 10 µM; CHO-K1 KCNQ1, thallium flux FluxOR fluorescence; stronger effect = higher value;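 active = fluorescence ratio B-score, a plate-corrected score, at least three library SD, with initial intensity B-score within 5 SD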
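Schedule – 37 °C overnight plating, 90-min dark dye load, 20-min compound pretreatment · System – stable KCNQ1 CHO-K1 line · Probe or stimulus – thallium- and potassium-containing depolarizing buffer · Measured by – kinetic FluxOR fluorescence, 10 s baseline plus 110 s post-stimulus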
KCNK9 inh: KCNK9 potassium channel inhibitors, primary screen, HEK293 cells, thallium flux; FluxOR thallium flux fluorescence; stronger effect = lower value; B-score at 10 µM; 310,000 compounds, 1.2% hits; AID 488922, 2010;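 active = ratio B-score over 3 SD below the library mean, with starting fluorescence within 5 SD of its mean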;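 note: negative B-score means less thallium flux so channel inhibition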
Target sequence (Q9NPC2 whole entry, looked up): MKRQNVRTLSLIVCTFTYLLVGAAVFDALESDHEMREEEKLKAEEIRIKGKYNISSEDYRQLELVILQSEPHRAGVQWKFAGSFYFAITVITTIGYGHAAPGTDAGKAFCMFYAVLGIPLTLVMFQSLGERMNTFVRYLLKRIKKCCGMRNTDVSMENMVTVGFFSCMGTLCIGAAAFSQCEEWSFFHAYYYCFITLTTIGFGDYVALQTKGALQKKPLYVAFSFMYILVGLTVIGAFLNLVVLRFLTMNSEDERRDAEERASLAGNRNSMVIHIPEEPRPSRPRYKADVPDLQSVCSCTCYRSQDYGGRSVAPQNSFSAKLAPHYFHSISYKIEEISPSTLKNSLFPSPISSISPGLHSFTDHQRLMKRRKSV
KCNK3 inh: human KCNK3 channel inhibitors, primary screen, CHO cells, FluxOR thallium flux, B-score | Potassium channel subfamily K member 3 (Homo sapiens), O14649 | FluxOR fluorescence; stronger effect = lower value | B-score at 10 µM | 340,000 compounds, 0.84% hits;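 active = B-score under library mean minus 4 SD, starting fluorescence ratio at most library mean plus 5 SD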;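 note: more negative B-score means stronger inhibition of thallium flux through KCNK3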
Target sequence (O14649 whole entry, looked up): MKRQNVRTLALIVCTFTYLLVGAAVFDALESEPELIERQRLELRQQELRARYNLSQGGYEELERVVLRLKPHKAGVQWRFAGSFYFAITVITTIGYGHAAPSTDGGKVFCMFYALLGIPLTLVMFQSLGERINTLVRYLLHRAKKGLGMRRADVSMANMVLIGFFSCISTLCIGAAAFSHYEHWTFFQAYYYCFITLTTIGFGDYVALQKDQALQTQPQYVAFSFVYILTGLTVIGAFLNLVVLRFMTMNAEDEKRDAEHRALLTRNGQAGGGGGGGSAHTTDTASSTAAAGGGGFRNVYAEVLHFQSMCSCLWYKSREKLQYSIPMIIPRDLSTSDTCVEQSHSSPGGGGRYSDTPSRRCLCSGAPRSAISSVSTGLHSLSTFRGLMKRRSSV
KCNQ1 inh: inhibitors of human KCNQ1 channel, primary screen, cell-based, thallium flux, high-throughput. 310,000 compounds, 1.3% hits. CHO-K1 KCNQ1, FluxOR thallium flux fluorescence; stronger effect = higher value. Potassium voltage-gated channel subfamily KQT member 1 (Homo sapiens), P51787. B-score at 10 µM;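 active = compounds whose thallium flux B-score, printed positive for inhibition, exceeds three library SD while starting fluorescence stays within three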;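 note: channel opened by potassium depolarization with thallium stimulus after 20 min compound exposure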
hERG rescue: hERG rescue from dofetilide block, primary screen, cell-based, CHO-hERG, FluxOR thallium flux, dofetilide IC70; Voltage-gated inwardly rectifying potassium channel KCNH2 (Homo sapiens), Q12809; dofetilide IC70 present; activation (rescue from dofetilide block), less the hit threshold, % at 10 µM; 310,000 compounds, 0.51% hits;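 active = activation above the mean of controls blocked by dofetilide plus 5 SD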;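 note: thallium influx through hERG after potassium depolarization seen as dye fluorescence rise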
Kir21 inh: inhibitors of mouse Kir2.1 inward-rectifier potassium channel; 310,000 compounds, 0.85% hits; HEK293-Kir2.1, FluxOR thallium flux fluorescence; stronger effect = lower value; B-score at 10 µM; Inward rectifier potassium channel 2 (Mus musculus), P35561;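 active = fluorescence ratio B-score at or below minus 3 SD of library scores, with starting-brightness B-score within 2 SD, cut at about -4.2 in these data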;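 note: channel flux triggered by added potassium and thallium sulfate stimulus; B-score of peak minus minimum fluorescence over baseline after thallium stimulus; more negative B-score means stronger Kir2.1 block with less thallium influx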
KCNK9 inh conf: KCNK9 potassium channel inhibitors, confirmation, HEK293 cells, thallium flux, duplicate. shares compounds with KCNK9 inh. FluxOR thallium flux fluorescence. inhibition, % at 10 µM. 4,900 compounds, 43% hits. AID 492992, 2010;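 active = thallium signal inhibited by more than 5 SD of the compound-free buffer control wells, on both duplicate plates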
Kir2-1 spec: mouse Kir2.1 channel inhibition, confirmation, selectivity assay for KCNK9 modulator project, cell-based, HEK293, thallium flux | 4,900 compounds, 4% hits | shares compounds with KCNK9 inh | inhibition, % at 10 µM | Kir2.1 cells, FluxOR thallium flux fluorescence;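 active = thallium signal drop more than 5 SD beyond the mean of the no-compound control wells, seen in both duplicate plates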;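 note: signal is fluorescence rise after thallium addition divided by baseline fluorescence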
HEK293 Tl ctr: thallium flux in non-induced HEK293 cells, confirmation, counter-screen for KCNK9 inhibitor project, cell-based, second counter screen, non-induced KCNK9-HEK293; shares compounds with KCNK9 inh; FluxOR thallium flux; inhibition, % at 10 µM; 4,900 compounds, 40% hits;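 active = thallium signal drop beyond 5 SD of the untreated control mean, on both duplicate plates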
Each line names hits and unclear results; the compound was inactive in the other large screens (follow-up assays come after a bar, where shown). Compounds with a hit are over-represented: about 3.7% of the library has one in this group of screens.

CCc1noc(C)c1C(=O)NCCc1ccccc1	none
CSc1ncc(C(=O)Nc2ccc(C(C)=O)cc2)c(C)n1	none
O=C1c2ccccc2C(=O)N1CCCCN(C(=O)c1ccc(Cl)s1)c1ccc(Cl)cc1	none
CC(NCC(=O)Nc1cc(S(=O)(=O)N2CCOCC2)ccc1N1CCOCC1)c1ccco1 (stereo unspecified)	none (no result: KCNQ1 pot, KCNK9 inh, KCNQ1 inh, hERG rescue, Kir21 inh)
Cc1c(C(=O)N(C)c2ccc(Cl)cc2)cnn1-c1ccccc1	none
C=CCN(c1nc(C)cc(OC)n1)S(=O)(=O)c1ccc(C)cc1	none
CCN(CC)C(=O)Cn1cnc2sc(C)c(S(=O)(=O)N3CCC(C)CC3)c2c1=O	none
COc1ccc(C(=O)NCC(=O)OCC(=O)N2CC(C)OC(C)C2)cc1OC (stereo unspecified)	none (no result: KCNQ1 pot, KCNK9 inh, KCNQ1 inh, hERG rescue, Kir21 inh)
O=C(NCc1cccnc1)c1cc(Sc2cccc(Cl)c2)nc2ccccc12	KCNK9 inh -8.21 | KCNK9 inh conf 35.5% | Kir2-1 spec inactive | HEK293 Tl ctr inactive
O=C(Nc1cccn(Cc2c(Cl)cccc2Cl)c1=O)c1c(Cl)cccc1Cl	KCNK9 inh -10.2 | KCNK9 inh conf 54.5% | Kir2-1 spec inactive | HEK293 Tl ctr inactive
COc1ccc(/C=C2/SC(=S)N(NS(=O)(=O)c3ccc(C)cc3)C2=O)cc1	KCNQ1 pot 12 | KCNK9 inh conf inactive | Kir2-1 spec inactive | HEK293 Tl ctr inactive
COc1ccccc1/C=C(/C(=O)OCC(=O)Nc1ccc(N(C)C)cc1)c1ccccc1	none
CCOc1ccc(NC(=S)N(CCN2CCOCC2)Cc2cc3cc4c(cc3[nH]c2=O)OCO4)cc1	none
CC1CN(C(=O)Nc2cccc(Cl)c2)C2(CCCCCC2)O1 (stereo unspecified)	none
COc1cc(O)c(C=Nc2ccccc2NS(=O)(=O)c2ccc(C)cc2)c(OC)c1	none (no result: KCNQ1 pot, KCNK9 inh, KCNQ1 inh, hERG rescue, Kir21 inh)
COc1ccc(Oc2ccc(N/C=C/C(=O)C(C)(C)C)cc2)cc1	none | KCNK9 inh conf inactive | Kir2-1 spec inactive | HEK293 Tl ctr inactive
CC(CNS(=O)(=O)c1ccc2c(c1)CC(=O)N2C)c1ccccc1 (stereo unspecified)	none
CCOc1ccc2[nH]c(=O)c(CN(CCc3ccccc3)C(=O)N3CCCC3)cc2c1	none | KCNK9 inh conf inactive | Kir2-1 spec inactive | HEK293 Tl ctr inactive
CC1(C)CC(n2c(NCCO)nc3c(c2=O)C2(CCCC2)Cc2ccccc2-3)CCO1 (stereo unspecified)	none
COc1ccccc1C1CCN(C(=O)c2ccccc2)CC1	none
CCOC(=O)[C@@H]1[C@H]2COc3ccc(Br)cc3[C@@H]2N2C(=O)N(c3cccc(F)c3)C(=O)[C@@]12C	KCNK9 inh -10.3 | KCNK9 inh conf 63.5% | Kir2-1 spec inactive | HEK293 Tl ctr 26.0%
O=C(COC(=O)c1ccccc1NC(=O)C1CC1)c1ccc2c(c1)OCCO2	none (no result: KCNK3 inh)
CC(=O)N(c1cc(C)ccc1C)c1ccccc1[N+](=O)[O-]	none (no result: KCNQ1 pot, KCNK9 inh, KCNQ1 inh, hERG rescue, Kir21 inh)
O=C(Nc1ccccc1F)C(=O)Nc1cccc2ccccc12	none
CCOCCCNC(=O)Cn1nc(Cc2ccncc2)c2ccccc2c1=O	none
CC(NC(=O)c1cccc(F)c1)C1CC2CCC1C2 (stereo unspecified)	none
Cc1ccc(-c2noc(CSc3nnc(Cc4ccccc4)n3-c3ccc(Cl)cc3)n2)cc1	none | KCNK9 inh conf inactive | Kir2-1 spec inactive | HEK293 Tl ctr 31%
O=C(CSc1ncnc2sc3c(c12)CCCC3)N1CCC(c2noc3ccc(F)cc23)CC1	none | KCNK9 inh conf inactive | Kir2-1 spec inactive | HEK293 Tl ctr inactive
COc1ccc(/C=C(\NC(=O)c2ccc(C)cc2)C(=O)NCCCn2ccnc2)cc1	none
O=C(OCC(=O)N(Cc1ccccc1)Cc1ccccc1)c1ccccc1O	none (no result: KCNQ1 pot, KCNK9 inh, KCNQ1 inh, hERG rescue, Kir21 inh)
Cc1ccc(C)c(OCCC(=O)OCC(=O)Nc2ccc(C)c(S(=O)(=O)N3CCCCC3)c2)c1	KCNK9 inh -11 | KCNK9 inh conf inactive | Kir2-1 spec inactive | HEK293 Tl ctr 29%
O=C(COC(=O)c1cc(-c2ccccc2Cl)nc2ccccc12)Nc1ncc(C(F)(F)F)cc1Cl	none
COc1ccc(Cl)cc1N(CC(=O)Nc1ccccc1C(=O)N1CCOCC1)S(C)(=O)=O	none
CC(C)Oc1ccc(Cn2c(=O)sc3ccccc32)cc1	none | KCNK9 inh conf inactive | Kir2-1 spec inactive | HEK293 Tl ctr 30.5%
COc1ccc(C2NCCc3sccc32)cc1 (stereo unspecified)	none
COCCn1c(SCC(=O)N(C)c2c(N)n(Cc3ccccc3)c(=O)[nH]c2=O)nnc1-c1cccc(C)c1	none
Cc1ccc(NC(=O)CN(C)Cc2cccs2)cc1Cl	KCNK9 inh -16 | KCNK9 inh conf 68% | Kir2-1 spec inactive | HEK293 Tl ctr 32%
CSc1ccccc1NC(=O)N1CCCC(C(=O)c2ccc3c(c2)OCO3)C1 (stereo unspecified)	none | KCNK9 inh conf inactive | Kir2-1 spec inactive | HEK293 Tl ctr inactive
COCCN1CCN(C(=O)c2cc(COc3cncc(Cl)c3)on2)CC1	none
Cc1cc(SCC(=O)N/N=C/c2ccc(O)c(O)c2O)c(C)cc1Br	none | KCNK9 inh conf inactive | Kir2-1 spec inactive | HEK293 Tl ctr inactive
O=C(CSCC(=O)N1CCCCC1)Nc1nc(-c2ccc(Cl)s2)cs1	none | KCNK9 inh conf inactive | Kir2-1 spec inactive | HEK293 Tl ctr inactive
O=C(O)c1ccccc1C(=O)OC1CCCC2CCCC21 (stereo unspecified)	none (no result: KCNQ1 pot, KCNK9 inh, KCNQ1 inh, hERG rescue, Kir21 inh)
